Assay results: ChEMBL document CHEMBL1157888, “New 5-HT(1A) receptor ligands containing a N'-cyanoisonicotinamidine nucleus: synthesis and in vitro pharmacological evaluation” (Bioorg Med Chem Lett, 2010); call rule not given here

Experiments:
[1] = target: T1, 5-hydroxytryptamine receptor 1A (Rattus norvegicus, UniProt P19327); test: Displacement of [3H]-8-OH-DPAT from 5-HT1A receptor in Sprague-Dawley rat brain cortex after 30 mins liquid scintillation spectrometer; assay type: tissue-based, Cerebral cortex
T1 sequence (P19327 whole entry): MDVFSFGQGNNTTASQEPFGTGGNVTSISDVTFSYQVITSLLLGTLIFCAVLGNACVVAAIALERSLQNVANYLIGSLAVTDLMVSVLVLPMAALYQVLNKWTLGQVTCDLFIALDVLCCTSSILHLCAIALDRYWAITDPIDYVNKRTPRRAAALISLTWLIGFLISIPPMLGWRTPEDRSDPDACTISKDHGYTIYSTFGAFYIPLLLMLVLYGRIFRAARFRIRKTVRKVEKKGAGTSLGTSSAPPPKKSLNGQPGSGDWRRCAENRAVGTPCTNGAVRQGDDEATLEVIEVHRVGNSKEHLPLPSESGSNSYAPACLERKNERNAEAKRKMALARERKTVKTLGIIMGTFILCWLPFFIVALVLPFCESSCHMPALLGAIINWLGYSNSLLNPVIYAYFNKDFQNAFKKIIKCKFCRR
How it was run: (§1)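 Radioligand competition binding. Compounds were dissolved in ethanol or in 5% DMSO, and blank runs checked 5% DMSO for interference with binding. Six test-compound concentrations, each in triplicate, gave IC50 values by curve fitting. Ki was calculated by Cheng–Prusoff, Ki = IC50/(1 + S/KD), where S is the hot-ligand concentration and KD came from Scatchard analysis for each labeled ligand.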

[2] = target: 5-hydroxytryptamine receptor 2A (Rattus norvegicus, UniProt P14842); test: Displacement of [3H]ketanserin hydrochloride from 5-HT2A receptor in Sprague-Dawley rat brain cortex after 15 mins; how it was run: as §1
Sequence of 5-hydroxytryptamine receptor 2A (P14842 whole entry): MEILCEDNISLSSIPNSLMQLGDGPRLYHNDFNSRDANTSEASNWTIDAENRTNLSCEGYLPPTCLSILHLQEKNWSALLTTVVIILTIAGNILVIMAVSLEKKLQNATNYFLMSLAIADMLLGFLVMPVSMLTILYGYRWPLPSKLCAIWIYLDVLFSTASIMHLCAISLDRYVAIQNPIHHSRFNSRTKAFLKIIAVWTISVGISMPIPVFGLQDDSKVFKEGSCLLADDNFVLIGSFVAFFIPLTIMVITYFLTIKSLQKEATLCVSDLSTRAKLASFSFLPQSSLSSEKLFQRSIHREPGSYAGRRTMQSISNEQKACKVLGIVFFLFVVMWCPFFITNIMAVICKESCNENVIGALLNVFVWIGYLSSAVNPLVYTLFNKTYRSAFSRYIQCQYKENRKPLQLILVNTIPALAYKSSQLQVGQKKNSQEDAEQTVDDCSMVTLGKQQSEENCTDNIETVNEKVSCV

[3] = target: T2, 5-hydroxytryptamine receptor 2C (Rattus norvegicus, UniProt P08909); test: Displacement of [3H]mesulergine from 5-HT2C receptor in Sprague-Dawley rat brain cortex after 15 mins; how it was run: as §1
T2 sequence (P08909 whole entry): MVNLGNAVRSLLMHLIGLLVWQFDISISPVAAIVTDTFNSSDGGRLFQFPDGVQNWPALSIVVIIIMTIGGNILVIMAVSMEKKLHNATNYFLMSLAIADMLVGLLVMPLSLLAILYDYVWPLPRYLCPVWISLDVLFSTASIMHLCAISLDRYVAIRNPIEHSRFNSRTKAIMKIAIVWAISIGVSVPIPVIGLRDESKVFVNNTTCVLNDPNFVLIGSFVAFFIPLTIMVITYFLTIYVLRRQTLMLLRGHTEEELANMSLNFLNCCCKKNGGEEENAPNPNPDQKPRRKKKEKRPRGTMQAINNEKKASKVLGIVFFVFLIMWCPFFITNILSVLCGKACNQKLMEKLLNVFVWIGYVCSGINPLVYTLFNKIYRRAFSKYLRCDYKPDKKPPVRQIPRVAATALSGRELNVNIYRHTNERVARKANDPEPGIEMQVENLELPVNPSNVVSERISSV

D(1A) dopamine receptor = D(1A) dopamine receptor (Rattus norvegicus, UniProt P18901); test: Displacement of [3H]SCH-23390 from dopamine D1 receptor in rat striatum after 15 mins by liquid scintillation counting; how it was run: as §1
Sequence of D(1A) dopamine receptor (P18901 whole entry): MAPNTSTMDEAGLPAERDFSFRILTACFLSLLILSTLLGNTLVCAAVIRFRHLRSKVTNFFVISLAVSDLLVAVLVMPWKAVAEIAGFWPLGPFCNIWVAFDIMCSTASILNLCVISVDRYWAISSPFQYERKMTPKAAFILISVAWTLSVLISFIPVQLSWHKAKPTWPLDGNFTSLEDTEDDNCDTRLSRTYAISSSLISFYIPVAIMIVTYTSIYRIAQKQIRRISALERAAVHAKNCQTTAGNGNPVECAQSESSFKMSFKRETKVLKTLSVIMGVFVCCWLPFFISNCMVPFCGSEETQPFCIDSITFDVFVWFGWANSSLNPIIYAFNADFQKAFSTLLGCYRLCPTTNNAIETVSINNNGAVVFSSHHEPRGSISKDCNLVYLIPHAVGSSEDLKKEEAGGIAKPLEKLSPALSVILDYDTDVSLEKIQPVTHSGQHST

D(2) dopamine receptor = D(2) dopamine receptor (Rattus norvegicus, UniProt P61169); test: Displacement of [3H]spiperone from dopamine D2 receptor in rat striatum after 15 mins by liquid scintillation counting; how it was run: as §1
Sequence of D(2) dopamine receptor (P61169 whole entry): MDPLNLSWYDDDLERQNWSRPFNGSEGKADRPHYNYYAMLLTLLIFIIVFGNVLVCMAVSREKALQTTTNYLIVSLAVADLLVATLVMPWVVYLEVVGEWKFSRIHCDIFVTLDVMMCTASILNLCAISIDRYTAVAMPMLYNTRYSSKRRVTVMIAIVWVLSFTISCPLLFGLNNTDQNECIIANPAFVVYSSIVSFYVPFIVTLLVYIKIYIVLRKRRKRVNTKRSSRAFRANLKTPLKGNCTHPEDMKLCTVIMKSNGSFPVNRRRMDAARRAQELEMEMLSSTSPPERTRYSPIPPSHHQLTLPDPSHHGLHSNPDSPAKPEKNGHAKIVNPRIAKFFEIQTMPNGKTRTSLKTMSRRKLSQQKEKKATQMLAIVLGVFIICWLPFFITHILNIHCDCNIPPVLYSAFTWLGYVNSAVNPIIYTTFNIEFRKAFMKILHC

[4] = target: T3, Adrenergic receptor alpha-1 (Rattus norvegicus, UniProt P15823+P23944+P43140); test: Displacement of [3H]prazosin from alpha1 adrenergic receptor in rat striatum after 30 mins by liquid scintillation counting; settings: in the assay text read “rat brain cortex” for “rat striatum”; how it was run: as §1
T3 sequence (P15823 whole entry): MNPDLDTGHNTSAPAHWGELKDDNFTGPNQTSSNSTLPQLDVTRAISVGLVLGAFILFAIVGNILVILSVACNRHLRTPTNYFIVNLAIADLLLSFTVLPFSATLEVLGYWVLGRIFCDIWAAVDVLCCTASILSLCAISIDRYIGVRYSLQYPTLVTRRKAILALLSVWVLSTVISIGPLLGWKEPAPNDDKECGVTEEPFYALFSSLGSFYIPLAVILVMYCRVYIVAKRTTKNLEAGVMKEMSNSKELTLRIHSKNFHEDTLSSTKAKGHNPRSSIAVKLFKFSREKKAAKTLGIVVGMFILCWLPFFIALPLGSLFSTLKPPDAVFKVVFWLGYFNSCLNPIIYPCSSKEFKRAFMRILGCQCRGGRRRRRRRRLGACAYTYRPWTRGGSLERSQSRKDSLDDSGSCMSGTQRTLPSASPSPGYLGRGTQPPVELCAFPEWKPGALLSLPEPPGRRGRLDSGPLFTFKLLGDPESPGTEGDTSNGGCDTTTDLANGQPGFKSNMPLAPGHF
T3 sequence (P23944 whole entry): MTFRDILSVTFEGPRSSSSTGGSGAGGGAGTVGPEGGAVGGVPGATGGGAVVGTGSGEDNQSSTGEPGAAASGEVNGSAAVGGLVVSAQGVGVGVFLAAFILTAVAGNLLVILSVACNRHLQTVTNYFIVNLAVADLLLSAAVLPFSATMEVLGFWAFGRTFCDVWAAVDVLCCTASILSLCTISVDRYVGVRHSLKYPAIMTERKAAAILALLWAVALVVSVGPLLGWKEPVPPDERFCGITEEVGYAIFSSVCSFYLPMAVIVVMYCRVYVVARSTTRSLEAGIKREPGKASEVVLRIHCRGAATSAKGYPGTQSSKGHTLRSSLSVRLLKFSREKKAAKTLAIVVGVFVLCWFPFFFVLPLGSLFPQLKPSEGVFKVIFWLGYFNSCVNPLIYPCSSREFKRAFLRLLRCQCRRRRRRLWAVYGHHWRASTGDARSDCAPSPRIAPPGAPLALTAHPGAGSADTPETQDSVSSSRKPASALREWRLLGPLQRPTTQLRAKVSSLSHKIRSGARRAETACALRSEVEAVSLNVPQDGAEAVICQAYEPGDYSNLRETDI
T3 sequence (P43140 whole entry): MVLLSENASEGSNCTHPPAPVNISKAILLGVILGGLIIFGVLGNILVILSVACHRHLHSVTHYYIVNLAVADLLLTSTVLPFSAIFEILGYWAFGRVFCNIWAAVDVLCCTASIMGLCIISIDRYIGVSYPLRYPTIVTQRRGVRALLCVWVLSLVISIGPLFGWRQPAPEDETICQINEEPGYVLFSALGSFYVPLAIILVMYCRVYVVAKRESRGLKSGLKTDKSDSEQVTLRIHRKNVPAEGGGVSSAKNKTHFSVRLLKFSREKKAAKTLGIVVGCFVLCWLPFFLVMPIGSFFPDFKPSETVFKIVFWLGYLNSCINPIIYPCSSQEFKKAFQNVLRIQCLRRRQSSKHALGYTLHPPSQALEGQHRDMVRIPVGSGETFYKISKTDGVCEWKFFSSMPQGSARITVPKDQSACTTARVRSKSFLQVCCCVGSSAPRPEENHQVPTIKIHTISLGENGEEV

[5] = target: T4, Adrenergic receptor alpha-2 (Rattus norvegicus, UniProt P22086+P19328+P22909); test: Displacement of [3H]yohimbine from alpha 2 adrenergic receptor in rat brain cortex after 30 mins by liquid scintillation counting; assay type: tissue-based; how it was run: as §1
T4 sequence (P22086 whole entry): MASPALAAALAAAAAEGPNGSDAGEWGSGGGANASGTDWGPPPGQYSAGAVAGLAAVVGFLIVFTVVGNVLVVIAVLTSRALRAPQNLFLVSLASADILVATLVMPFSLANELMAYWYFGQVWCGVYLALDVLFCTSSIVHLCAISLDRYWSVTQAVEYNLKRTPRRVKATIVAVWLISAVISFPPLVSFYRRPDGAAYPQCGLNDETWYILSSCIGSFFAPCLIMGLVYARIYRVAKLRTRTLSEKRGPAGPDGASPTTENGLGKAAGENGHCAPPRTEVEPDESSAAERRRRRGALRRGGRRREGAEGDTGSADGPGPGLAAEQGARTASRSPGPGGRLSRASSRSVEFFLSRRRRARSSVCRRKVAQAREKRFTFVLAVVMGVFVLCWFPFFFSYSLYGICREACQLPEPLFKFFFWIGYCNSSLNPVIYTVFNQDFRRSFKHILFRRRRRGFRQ
T4 sequence (P19328 whole entry): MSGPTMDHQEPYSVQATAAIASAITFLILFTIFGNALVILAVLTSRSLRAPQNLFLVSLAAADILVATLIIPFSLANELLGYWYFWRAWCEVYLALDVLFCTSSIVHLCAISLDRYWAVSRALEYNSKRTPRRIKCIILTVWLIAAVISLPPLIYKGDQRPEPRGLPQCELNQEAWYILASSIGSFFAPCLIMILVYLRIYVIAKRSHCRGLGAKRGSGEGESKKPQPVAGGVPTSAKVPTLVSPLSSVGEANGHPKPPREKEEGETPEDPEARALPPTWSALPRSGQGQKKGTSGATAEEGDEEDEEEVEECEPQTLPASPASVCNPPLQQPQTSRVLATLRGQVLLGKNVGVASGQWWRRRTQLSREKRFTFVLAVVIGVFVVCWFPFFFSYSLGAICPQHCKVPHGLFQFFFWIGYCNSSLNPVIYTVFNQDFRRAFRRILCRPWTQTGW
T4 sequence (P22909 whole entry): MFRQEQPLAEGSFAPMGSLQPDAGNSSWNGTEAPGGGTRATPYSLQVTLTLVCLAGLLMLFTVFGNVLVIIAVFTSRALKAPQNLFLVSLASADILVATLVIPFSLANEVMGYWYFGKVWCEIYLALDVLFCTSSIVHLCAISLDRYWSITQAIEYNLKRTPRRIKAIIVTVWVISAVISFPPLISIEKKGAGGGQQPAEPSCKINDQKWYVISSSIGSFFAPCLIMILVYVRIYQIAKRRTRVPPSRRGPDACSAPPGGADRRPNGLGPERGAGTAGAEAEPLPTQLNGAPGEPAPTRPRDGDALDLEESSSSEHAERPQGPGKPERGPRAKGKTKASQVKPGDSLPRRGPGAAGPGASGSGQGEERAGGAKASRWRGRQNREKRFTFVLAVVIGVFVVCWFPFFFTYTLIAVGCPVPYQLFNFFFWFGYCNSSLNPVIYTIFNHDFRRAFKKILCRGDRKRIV

Row | Compound | Ki [1] | Ki [2] | Ki [3] | Ki ([2]; read-out: Ki) | Ki ([1]; read-out: Ki) | Ki (D(1A) dopamine receptor) | Ki (D(2) dopamine receptor) | Ki [4] | Ki [5] | Ki ([3]; read-out: Ki)
1 | C=CCN1CCN(CCCN/C(=N\C#N)c2ccncc2)CC1 | Not Active | Not Active | Not Active |  |  |  |  |  |  | 
2 | CCOCCN1CCN(CCCN/C(=N\C#N)c2ccncc2)CC1 |  | Not Active | Not Active |  | > 10000 nM |  |  |  |  | 
3 | N#C/N=C(\NCCCN1CCN(c2cccc(C(F)(F)F)c2)CC1)c1ccncc1 |  |  | Not Active | 32.1 nM | 141 nM |  |  |  |  | 
4 | N#C/N=C(\NCCCN1CCN(c2ncccn2)CC1)c1ccncc1 |  | Not Active | Not Active |  | 172 nM |  |  |  |  | 
5 | COc1ccc(N2CCN(CCCN/C(=N\C#N)c3ccncc3)CC2)cc1 |  |  | Not Active | > 10000 nM | > 10000 nM |  |  |  |  | 
6 | N#C/N=C(\NCCCN1CCN(Cc2ccc3c(c2)OCO3)CC1)c1ccncc1 |  |  | Not Active | > 10000 nM | > 10000 nM |  |  |  |  | 
7 | N#C/N=C(\NCCCN1CCN(C(=O)c2ccco2)CC1)c1ccncc1 |  |  | Not Active | > 10000 nM | > 10000 nM |  |  |  |  | 

Now from value to molecule:

Row | Ki [1] | Ki [2] | Ki [3] | Ki ([2]; read-out: Ki) | Ki ([1]; read-out: Ki) | Ki (D(1A) dopamine receptor) | Ki (D(2) dopamine receptor) | Ki [4] | Ki [5] | Ki ([3]; read-out: Ki) | Compound
8 | Not Active |  | Not Active | > 10000 nM |  |  |  |  |  |  | COCCN1CCN(CCCN/C(=N\C#N)c2ccncc2)CC1
9 |  |  | Not Active | > 10000 nM | 6.17 nM | 1630 nM | > 10000 nM | 912 nM | > 10000 nM |  | N#C/N=C(\NCCCN1CCN(c2cccc(Cl)c2)CC1)c1ccncc1
10 |  | Not Active | Not Active |  | 0.038 nM | > 10000 nM | > 10000 nM | > 10000 nM | > 10000 nM |  | N#C/N=C(\NCCCN1CCN(c2ccccn2)CC1)c1ccncc1
11 |  |  |  | 1900 nM | 21.3 nM | > 10000 nM | > 10000 nM | 190 nM | 516 nM | 11.5 nM | CCOc1ccccc1N1CCN(CCCN/C(=N\C#N)c2ccncc2)CC1
12 | Not Active |  | Not Active | > 10000 nM |  |  |  |  |  |  | N#C/N=C(\NCCCN1CCN(c2ccccc2C#N)CC1)c1ccncc1
13 |  |  | Not Active | > 10000 nM | 101 nM |  |  |  |  |  | Cc1cccc(N2CCN(CCCN/C(=N\C#N)c3ccncc3)CC2)c1C
14 |  |  | Not Active | > 10000 nM | 166 nM |  |  |  |  |  | N#C/N=C(\NCCCN1CCN(c2ccccc2Cl)CC1)c1ccncc1
15 |  |  | Not Active | > 10000 nM | 1.47 nM | > 10000 nM | > 10000 nM | > 10000 nM | 2570 nM |  | COc1ccccc1N1CCN(CCCN/C(=N\C#N)c2ccncc2)CC1
